Assay results collected from several papers.
Compare with care: the assays were run in different laboratories.
MDH2: Malate dehydrogenase, mitochondrial (MDH2, Sus scrofa, UniProt P00346)
Gpr84: G-protein coupled receptor 84 (Gpr84, Mus musculus, UniProt Q8CIM5)

| Compound | target | read-out | action | method | setting | quantity | result |
| --- | --- | --- | --- | --- | --- | --- | --- |
| COc1c(Br)cccc1C(=O)Nc1ccc(Sc2nc3ccccc3s2)c(Cl)c1 | MDH2 | enzyme activity | inhibitor |  |  | IC50 | > 62.5 µM |
| Cc1cc2nc3c(=O)[nH]c(=O)nc-3n(C[C@H](O)[C@H](O)[C@H](O)COP(=O)(O)OP(=O)(O)OC[C@H]3O[C@@H](n4cnc5c(N)ncnc54)[C@H](O)[C@@H]3O)c2cc1C | Protein argonaute-2 (AGO2, Homo sapiens, UniProt Q9UKV8) | binding |  |  | lysate | Kd | 0.021 µM |
| CC(=O)N[C@@H](CCCNC(=N)N)C(=O)NCC(=O)NCC(=O)N1CCC[C@H]1B(O)O | Dipeptidyl peptidase 4 (DPP4, Homo sapiens, UniProt P27487) | enzyme activity | inhibitor | fluorescence |  | Ki | 0.322 µM |
| CNC(=O)c1cc2c(Oc3ccc(NC(=O)C4(C(=O)Nc5ccc(F)cc5)CC4)cc3)ccnc2cc1OC | Tyrosine-protein kinase Mer (MERTK, Homo sapiens, UniProt Q12866) | enzyme activity | inhibitor | radiometric |  | IC50 | 0.0009 µM |
| CC(=O)N[C@@H](Cc1ccccc1)C(=O)N1CCC[C@H]1C(=O)N1CCC[C@H]1C(=O)N1CCC[C@H]1C(=O)N1CCC[C@H]1C(=O)O | Protein enabled homolog (ENAH, UniProt Q8N8S7) | binding |  | fluorescence |  | Kd | 500 µM |
| O=C(Nc1ccc(Sc2nc3ccccc3s2)cc1)c1cccc(Br)c1O | MDH2 | enzyme activity | inhibitor |  |  | IC50 | > 62.5 µM |
| [O-][n+]1cccc(CCOc2ccc(Cl)c3ccccc23)c1 | Gpr84 | cAMP | agonist |  |  | EC50 | 0.011 µM |
| CO[C@@H]1O[C@@H](C)[C@@H](O)[C@@H](O)[C@@H]1O | fleA (Aspergillus fumigatus, UniProt Q4WW81) | binding |  | ITC |  | Kd | 76.4 µM |
| CC(C)C[C@H](NC(=O)[C@H](CCCNC(=N)N)NC(=O)[C@H](C)N)C(=O)N[C@@H](Cc1ccc(O)cc1)C(=O)N[C@@H](Cc1ccc(O)cc1)C(=O)N[C@@H](Cc1ccccc1)C(=O)N[C@@H](Cc1c[nH]c2ccccc12)C(=O)N[C@@H](CC(=O)O)C(=O)N[C@H](C(=O)O)[C@@H](C)O | DNA dC->dU-editing enzyme APOBEC-3G (APOBEC3G, Homo sapiens, UniProt Q9HC16) | enzyme activity | inhibitor |  |  | Ki | ~7.8 µM |
| CC(C)(C)n1nc(-c2ccc3nc(OC4CC4)ccc3c2)c(C(N)=O)c1N | RAC-alpha serine/threonine-protein kinase (AKT1, Homo sapiens, UniProt P31749) | cell-free assay |  |  |  | IC50 | > 10 µM |
| CCCN1CCN(c2ccc(-c3cncc(Cl)c3N3CCC4(CCNC4=O)CC3)cc2)CC1 | Serine/threonine-protein kinase D2 (PRKD2, Homo sapiens, UniProt Q9BZL6) | cell-free assay |  |  | lysate | Kd | 20 µM |
| O=S(=O)(Nc1ccc(-c2nc3cc(NS(=O)(=O)c4ccccc4)ccc3o2)cc1)c1ccccc1 | MDH2 | enzyme activity | inhibitor |  |  | IC50 | > 62.5 µM |
| CCCCCCCCCC(=O)O | Gpr84 | cAMP | agonist |  |  | EC50 | > 10 µM |
| Cc1cnc(-c2ccc(-c3ccc(NC(=O)Nc4c(F)cc(F)cc4F)cc3F)c3c2C(=O)NC3)[nH]1 | Proto-oncogene tyrosine-protein kinase Src (SRC, Homo sapiens, UniProt P12931) | binding |  | competition with immobilised ligand |  | Kd | 0.11 µM |
